Experimental data published in ChEMBL document CHEMBL4229460, “Design and biological evaluation of novel hybrids of 1, 5-diarylpyrazole and Chrysin for selective COX-2 inhibition” (Bioorg Med Chem, 2018).

Assays:
[1] = target: Prostaglandin G/H synthase 1 (Homo sapiens, UniProt P23219); test: Inhibition of COX1 (unknown origin) using arachidonic acid as substrate pretreated for 10 mins followed by substrate addition and measured after 2 mins by ELISA; assay type: ADME
[2] = target: T1, Prostaglandin G/H synthase 2 (Homo sapiens, UniProt P35354); test: Inhibition of COX2 (unknown origin) using arachidonic acid as substrate pretreated for 10 mins followed by substrate addition and measured after 2 mins by ELISA
T1 sequence (P35354 whole entry): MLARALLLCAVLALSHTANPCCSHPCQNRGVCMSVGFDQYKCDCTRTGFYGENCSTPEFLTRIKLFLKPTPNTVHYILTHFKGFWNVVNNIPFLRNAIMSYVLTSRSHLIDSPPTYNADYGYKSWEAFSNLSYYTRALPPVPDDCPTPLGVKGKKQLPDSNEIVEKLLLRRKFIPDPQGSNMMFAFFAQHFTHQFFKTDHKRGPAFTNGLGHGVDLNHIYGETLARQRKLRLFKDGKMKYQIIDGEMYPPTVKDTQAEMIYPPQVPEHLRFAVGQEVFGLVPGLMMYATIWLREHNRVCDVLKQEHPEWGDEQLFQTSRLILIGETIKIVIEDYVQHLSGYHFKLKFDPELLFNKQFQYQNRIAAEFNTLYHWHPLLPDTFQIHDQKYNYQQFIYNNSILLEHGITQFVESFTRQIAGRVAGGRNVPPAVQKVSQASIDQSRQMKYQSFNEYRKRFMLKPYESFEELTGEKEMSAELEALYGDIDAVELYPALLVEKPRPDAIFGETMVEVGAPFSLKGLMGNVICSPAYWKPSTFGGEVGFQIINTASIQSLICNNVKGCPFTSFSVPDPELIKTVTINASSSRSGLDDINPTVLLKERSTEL

Homo sapiens = species on record: Homo sapiens; test: Selectivity index, ratio of IC50 for COX1 (unknown origin) to ratio of IC50 for COX2 (unknown origin)
Procedure, shortened: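 Enzyme ELISA kit: COX-1 or COX-2 preincubated with compound at 0, 1, 10 or 100 μM for 10 min at 37 °C in 0.1 M Tris-HCl pH 8.0, 5 mM EDTA, 2 mM phenol, 1 μM heme. Started with 100 μM arachidonic acid for 2 min at 37 °C, stopped with 1 M HCl. PGH₂ reduced by stannous chloride; PGF2α read by enzyme immunoassay at 450 nm. Index taken as the ratio of the COX IC50 values.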

MCF7 = test: Antiproliferative activity against human MCF7 cells after 48 hrs by MTT assay; assay type: functional, cell-based; conditions: MCF7, 48 h
B16-F10 = test: Antiproliferative activity against mouse B16F10 cells after 48 hrs by MTT assay; assay type: functional, cell-based; conditions: B16-F10, 48 h
Procedure, shortened: (§1)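 Cells kept in DMEM with 10% FBS, penicillin/streptomycin, 37 °C, 5% CO₂. Seeded at 5 × 10⁴ cells/well and allowed to adhere 12 h. Exposed to 0, 0.1, 1, 10 and 100 μM (final) for 48 h. Viability read by MTT reduction at OD 570 nm with 630 nm reference. IC50 reported as mean ± SD of three independent experiments.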

A549 = test: Antiproliferative activity against human A549 cells after 48 hrs by MTT assay; assay type: functional, cell-based; conditions: A549, 48 h; procedure, shortened: as §1
HeLa = test: Antiproliferative activity against human HeLa cells after 48 hrs by MTT assay; assay type: functional, cell-based
HEK-293T = test: Cytotoxicity against human 293T cells after 48 hrs by MTT assay; assay type: cell-based

Chain of Prostaglandin G/H synthase 1 (P23219 whole entry): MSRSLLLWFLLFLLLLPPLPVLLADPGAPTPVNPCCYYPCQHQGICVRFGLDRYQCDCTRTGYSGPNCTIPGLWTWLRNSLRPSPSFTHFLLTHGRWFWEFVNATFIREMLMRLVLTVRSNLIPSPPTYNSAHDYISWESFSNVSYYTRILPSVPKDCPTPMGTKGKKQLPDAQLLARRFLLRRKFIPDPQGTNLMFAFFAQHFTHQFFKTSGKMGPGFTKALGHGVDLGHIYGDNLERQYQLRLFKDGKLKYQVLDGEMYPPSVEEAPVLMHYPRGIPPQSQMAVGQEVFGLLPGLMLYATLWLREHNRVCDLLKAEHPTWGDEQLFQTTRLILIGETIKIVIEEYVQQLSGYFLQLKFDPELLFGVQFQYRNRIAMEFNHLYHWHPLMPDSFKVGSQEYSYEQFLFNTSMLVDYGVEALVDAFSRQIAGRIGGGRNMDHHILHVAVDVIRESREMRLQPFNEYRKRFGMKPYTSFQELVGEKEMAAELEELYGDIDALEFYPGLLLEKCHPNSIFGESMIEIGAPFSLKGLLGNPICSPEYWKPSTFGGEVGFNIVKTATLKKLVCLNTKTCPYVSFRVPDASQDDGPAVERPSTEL

| Compound | IC50 [1] [µM] | IC50 [2] [µM] | Ratio IC50 (Homo sapiens) | IC50 (MCF7) [µM] | IC50 (B16-F10) [µM] | IC50 (A549) [µM] | IC50 (HeLa) [µM] | IC50 (HEK-293T) [µM] |
| --- | --- | --- | --- | --- | --- | --- | --- | --- |
| Cc1ccc(-n2nc(COC(=O)COc3cc(O)c4c(=O)cc(-c5ccccc5)oc4c3)cc2-c2ccc(C(F)(F)F)cc2)cc1 | 29.7 | 5.02 | 5.92 | 6.21 | 7.44 | 5.07 | 4.32 | 212 |
| O=c1cc(-c2ccccc2)oc2cc(O)cc(O)c12 [CHRYSIN] |  |  |  | 25.7 | 17.4 | 47.8 | 25.1 | 319 |
| Cc1ccc(-n2nc(COC(=O)COc3cc(O)c4c(=O)cc(-c5ccccc5)oc4c3)cc2-c2ccc(F)cc2)cc1 | 30.2 | 2.84 | 10.6 | 17.8 | 65.8 | 4.62 | > 100 | 265 |
| Cc1ccc(-n2nc(COC(=O)COc3cc(O)c4c(=O)cc(-c5ccccc5)oc4c3)cc2-c2ccc(Br)cc2)cc1 | 39.5 | 1.08 | 36.5 | 2.96 | 32.1 | 22.7 | 24.7 | 278 |
| Cc1ccc(-n2nc(COC(=O)COc3cc(O)c4c(=O)cc(-c5ccccc5)oc4c3)cc2-c2ccc(Cl)c(Cl)c2)cc1 | 27.9 | 5.02 | 5.56 | 22.2 | 7.61 | > 100 | 6.06 | 273 |
| O=C(COc1cc(O)c2c(=O)cc(-c3ccccc3)oc2c1)OCc1cc(-c2cccc(Cl)c2)n(-c2ccc(Cl)cc2)n1 | 36.8 | 0.422 | 87.3 | 3.94 | 5.73 | 4.34 | > 100 | 272 |
| Cc1cccc(-c2cc(COC(=O)COc3cc(O)c4c(=O)cc(-c5ccccc5)oc4c3)nn2-c2ccc(Cl)cc2)c1 | 27.6 | 1.77 | 15.6 | 23.4 | 4.95 | 32.1 | 4.06 | 162 |
| O=C(COc1cc(O)c2c(=O)cc(-c3ccccc3)oc2c1)OCc1cc(-c2cccc([N+](=O)[O-])c2)n(-c2ccccc2)n1 | 33.8 | 5.94 | 5.68 | 12.6 | 21.7 | > 100 | 30.9 | 348 |
| O=C(COc1cc(O)c2c(=O)cc(-c3ccccc3)oc2c1)OCc1cc(-c2cccc(Cl)c2)n(-c2ccccc2)n1 | 44.8 | 4.43 | 10.1 | 32.9 | 7.86 | 4.71 | 1.75 | 188 |
| Cc1ccc(-n2nc(COC(=O)COc3cc(O)c4c(=O)cc(-c5ccccc5)oc4c3)cc2-c2ccc(Cl)cc2)cc1 | > 50 | 2.12 | > 23 | > 100 | 20.8 | 3.68 | 2.67 | 299 |
| O=C(COc1cc(O)c2c(=O)cc(-c3ccccc3)oc2c1)OCc1cc(-c2ccc(Br)cc2)n(-c2ccccc2)n1 | 43.2 | 2.12 | 20.4 | 8.48 | > 100 | 3.58 | 6.67 | 316 |
| Cc1cccc(-c2cc(COC(=O)COc3cc(O)c4c(=O)cc(-c5ccccc5)oc4c3)nn2-c2ccccc2)c1 | 39.1 | 1.36 | 28.7 | 10.8 | 2.85 | > 100 | 1.95 | 316 |
| Cc1ccc(-n2nc(COC(=O)COc3cc(O)c4c(=O)cc(-c5ccccc5)oc4c3)cc2-c2cccc(Cl)c2)cc1 | 49.6 | 4.8 | 10.3 | 22 | 3.85 | 8.17 | 25.5 | 161 |
| Cc1ccc(-c2cc(COC(=O)COc3cc(O)c4c(=O)cc(-c5ccccc5)oc4c3)nn2-c2ccc(Cl)cc2)cc1 | 40.9 | 1.44 | 28.4 | 7.86 | 17.6 | 4.69 | 12.4 | 222 |
| O=C(COc1cc(O)c2c(=O)cc(-c3ccccc3)oc2c1)OCc1cc(-c2cccc(C(F)(F)F)c2)n(-c2ccccc2)n1 | 41.1 | 4.79 | 8.58 | 8.01 | 6.53 | 6.68 | 4.33 | 271 |
| O=C(COc1cc(O)c2c(=O)cc(-c3ccccc3)oc2c1)OCc1cc(-c2ccc(F)cc2)n(-c2ccccc2)n1 | > 50 | 2.54 | > 20 | 3.82 | 6.24 | 12 | > 100 | 187 |
| COc1ccc(-c2cc(COC(=O)COc3cc(O)c4c(=O)cc(-c5ccccc5)oc4c3)nn2-c2ccc(Cl)cc2)cc1 | 46.4 | 0.35 | 132 | > 100 | 12.4 | 12.7 | 5.65 | 290 |
| O=C(COc1cc(O)c2c(=O)cc(-c3ccccc3)oc2c1)OCc1cc(-c2ccc(Cl)cc2)n(-c2ccccc2)n1 | > 50 | 1.41 | > 35 | 47 | 15.6 | > 100 | 1.65 | 227 |
| O=C(COc1cc(O)c2c(=O)cc(-c3ccccc3)oc2c1)OCc1cc(-c2ccccc2)n(-c2ccccc2)n1 | 32.9 | 2.2 | 13.1 | 3.47 | 1.57 | 3.23 | 2.41 | 173 |
| Cc1ccc(-c2cc(C(F)(F)F)nn2-c2ccc(S(N)(=O)=O)cc2)cc1 [CELECOXIB] |  |  |  | 26.8 | 19.2 | 16.1 | 15.7 | 225 |
